pIC50: −log10 of the molar value. The source made the active and inactive calls. No cut-off for these calls is given here. *1 amine or outer side, *2 acyl side, *3 side chain or, on linkers, in order; H or OH if unused. Where a SMILES comes first, the peptide text is derived from it. Bridges are numbered along the chain shown (N, C = ends). [ ]: non-standard residue; d: D form. hTyr = N[C@@H](CCc1ccc(O)cc1)C(=O)O; aIle = CC[C@@H](C)[C@H](N)C(=O)O; NMeA = CN[C@@H](C)C(=O)O; CO = O=C([*:1])[*:2]
Assays:
[1] = molecular target: Dual specificity protein phosphatase 3 (Homo sapiens) (UniProt P51452); assay: Inhibition of human dual specificity protein phosphatase VHR expressed in Escherichia coli JM109 at 100 ug/mL
Dual specificity protein phosphatase 3 (Homo sapiens), sequence (P51452 whole entry, looked up): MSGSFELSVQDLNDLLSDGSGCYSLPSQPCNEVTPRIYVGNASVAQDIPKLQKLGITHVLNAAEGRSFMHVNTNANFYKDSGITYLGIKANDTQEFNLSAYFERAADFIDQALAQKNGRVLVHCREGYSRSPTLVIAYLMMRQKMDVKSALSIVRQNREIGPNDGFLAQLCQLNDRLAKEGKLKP

[2] = Inhibition of PTP-S2 expressed in Escherichia coli JM109 at 100 ug/mL
Homo sapiens = species: Homo sapiens; assay: Inhibition of human red blood cells PP2A at 100 ug/mL by liquid scintillation counter
How it was run: (§1)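 Enzyme at 0.05 unit/50 µL was incubated with 32P-labelled myelin basic protein, which had been phosphorylated using cAMP-dependent kinase catalytic subunit and γ-[32P]ATP. Reactions ran at 30 °C for 10 min in duplicate and were stopped with 20% trichloroacetic acid on ice. Released 32Pi in the supernatant was counted by liquid scintillation. The control received MeOH.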

[3] = molecular target: T1, M-phase inducer phosphatase 2 (Homo sapiens) (UniProt P30305); assay: Inhibition of human dual specificity protein phosphatase Cdc25B expressed in Escherichia coli BL21 (DE3) at 100 ug/mL
T1 sequence (whole entry): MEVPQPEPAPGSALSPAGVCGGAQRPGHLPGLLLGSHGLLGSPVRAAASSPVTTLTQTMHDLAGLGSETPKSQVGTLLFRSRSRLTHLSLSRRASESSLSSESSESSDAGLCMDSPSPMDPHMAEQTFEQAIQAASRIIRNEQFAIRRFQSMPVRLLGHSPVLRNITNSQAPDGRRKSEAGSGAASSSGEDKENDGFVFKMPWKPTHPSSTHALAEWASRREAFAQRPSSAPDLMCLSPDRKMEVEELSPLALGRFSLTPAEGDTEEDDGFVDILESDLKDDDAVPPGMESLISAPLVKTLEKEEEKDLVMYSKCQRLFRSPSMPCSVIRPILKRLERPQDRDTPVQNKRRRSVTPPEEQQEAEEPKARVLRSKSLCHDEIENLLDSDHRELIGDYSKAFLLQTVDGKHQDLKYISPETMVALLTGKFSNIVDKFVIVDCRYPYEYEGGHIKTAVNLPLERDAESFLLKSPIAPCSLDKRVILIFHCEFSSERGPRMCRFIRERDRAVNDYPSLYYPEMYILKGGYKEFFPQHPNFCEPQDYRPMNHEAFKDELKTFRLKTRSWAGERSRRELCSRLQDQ
How it was run: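 The catalytic subunit was expressed from pET21b and purified. Substrate was 200 µM 3-O-methylfluorescein phosphate in 100 mM Tris-HCl, 40 mM NaCl, 1 mM dithiothreitol, 20% glycerol, pH 8.2, at 37 °C for 20 min. Reactions were stopped with 6 M guanidine-HCl/1 M MES, pH 5.5, and the absorbance increase at 477 nm was read. The control received MeOH.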

Oryctolagus cuniculus = species: Oryctolagus cuniculus; assay: Inhibition of rabbit skeletal muscle PP1 at 100 ug/mL by liquid scintillation counter; how it was run: as §1
[4] = Inhibition of human red blood cell PP2A; how it was run: as §1
[5] = Inhibition of rabbit skeletal muscle PP1; design: species or system Oryctolagus cuniculus; how it was run: as §1

Compound | Activity [1] | Activity [2] | inhibition (Homo sapiens) [%] | Activity [3] | inhibition (Oryctolagus cuniculus) [%] | pIC50 [4] | pIC50 [5]
CC[C@H](C)[C@@H]1NC(=O)[C@H](NC(=O)N[C@@H](CCCNC(=N)N)C(=O)O)CCCCNC(=O)[C@H](Cc2ccccc2)NC(=O)[C@H](C)N(C)C(=O)[C@H](CCc2ccc(O)cc2)NC1=O ({Arg-CO}-[dK]I[hTyr][NMeA]F; lactam 1-C) | inactive | inactive | 41.5 | inactive | 38.1 |  | 
CC[C@@H](C)[C@@H]1NC(=O)[C@H](NC(=O)N[C@@H](Cc2ccc(O)cc2)C(=O)O)CCCCNC(=O)[C@H](Cc2ccccc2)NC(=O)[C@H](C)N(C)C(=O)[C@H](CCc2ccc(O)cc2)NC1=O ({Tyr-CO}-[dK][aIle][hTyr][NMeA]F; lactam 1-C) | inactive | inactive | 9.6 | inactive | 11.2 |  | 
CC[C@H](C)[C@@H]1NC(=O)[C@H](NC(=O)N[C@@H](CCCNC(=N)N)C(=O)O)CCCCNC(=O)[C@H](Cc2ccccc2)NC(=O)[C@H](CCc2ccc(O)cc2)N(C)C(=O)[C@H](CCc2ccc(O)cc2)NC1=O [OSCILLAMIDE C] | inactive | inactive | 98.4 | inactive | 97.3 | 5.88 | 6.05
CSCC[C@@H]1NC(=O)[C@H](NC(=O)N[C@@H](CCCNC(=N)N)C(=O)O)CCCCNC(=O)[C@H](Cc2ccccc2)NC(=O)[C@H](C)N(C)C(=O)[C@H](CCc2ccc(O)cc2)NC1=O ({Arg-CO}-[dK]M[hTyr][NMeA]F; lactam 1-C) | inactive | inactive | 62.8 | inactive | 43.3 |  | 
